In ChEMBL document CHEMBL1134284, “The biological effects of structural variation at the meta position of the aromatic rings and at the end of the alkenyl chain in the alkenyldiarylmethane series of non-nucleoside reverse transcriptase inhibitors” (J Med Chem, 2001):

Assays:
[1] = Antiviral activity against Ba-L monocyte tropic isolate strain in monocyte; format: functional; settings: Homo sapiens
In short: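 Monocytes isolated from hepatitis- and HIV-seronegative donors by Ficoll-Hypaque gradient, cultured 6 days into macrophages, then infected with Ba-L. Medium RPMI 1640 with 10% FBS, 2 mM glutamine, penicillin/streptomycin. Replication read as p24 antigen by ELISA 6 days postinfection. […] Run in triplicate, with AZT as positive control.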

[2] = target: Human immunodeficiency virus type 1 reverse transcriptase (Human immunodeficiency virus 1, UniProt Q72547); assay: Inhibitory activity against HIV-1 Reverse Transcriptase with rCdG as the template primer
In short: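 Cell-free assay with purified recombinant HIV-1 RT (p66/p51 dimer). Activity measured as [32P]GTP incorporation into the poly(rC)/oligo(dG) homopolymer template/primer. IC50 is reported as inhibition of enzyme activity.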

[3] = tested on: CCRF-CEM; assay: Antiviral activity against site directed resistant isolate HIV-1 K101E in CEM cells; format: functional, cell-based, Homo sapiens
[4] = tested on: CCRF-CEM; assay: Antiviral activity against site directed resistant isolate HIV-1 V106A in CEM cells; format: functional, cell-based, Homo sapiens
In short: (§1)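 CEM-SS cells in RPMI 1640 with 10% heat-inactivated FBS were infected with NL4-3 molecular clones carrying site-directed RT mutations. Cytoprotection from virus-induced syncytial killing was read by MTS/phenazine ethosulfate reduction (A490) 6 days after infection. […] Triplicate, variation of mean about 10%.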

[5] = (§2) Antiviral activity against ROJO virus strain in PBLs (peripheral blood lymphocytes); format: functional, cell-based; settings: Homo sapiens
In short: (§3)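 PBMCs isolated from hepatitis- and HIV-seronegative donors by Ficoll-Hypaque gradient and stimulated 3 days with phytohemagglutinin/IL-2. Infected with pediatric low-passage clinical isolates or NIAID subtype isolates, in RPMI 1640 with 10% FBS, 2 mM glutamine, penicillin/streptomycin. Replication read as supernatant reverse transcriptase activity. […] Run in triplicate, with AZT as positive control.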

[6] = tested on: CCRF-CEM; assay: Antiviral activity against site directed resistant isolate HIV-1 Y181C in CEM cells; format: functional, cell-based, Homo sapiens; in short: as §1
[7] = Antiviral activity against subtype isolate B strain in PBLs (peripheral blood lymphocytes); format: functional, cell-based, Homo sapiens; settings: Homo sapiens; in short: as §3
[8] = tested on: CCRF-CEM; assay: Antiviral activity against site directed wild-type enzyme isolate HIV-1 NL4-3WT in CEM cells; format: functional, cell-based; settings: Homo sapiens
In short: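 Wild-type NL4-3 in CEM-SS cells, measured both by MTS cytoprotection 6 days after infection and by p24 ELISA. The IC50 is the mean of the two methods' values.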

[9] = tested on: CCRF-CEM; assay: Antiviral activity against site directed resistant isolate HIV-1 L100I in CEM cells; format: functional, cell-based, Homo sapiens; in short: as §1
[10] = Antiviral activity against TEKI virus strain in PBLs (peripheral blood lymphocytes); format: functional, cell-based; settings: Homo sapiens; in short: as §3
[11] = Antiviral activity against subtype isolate D strain in PBLs (peripheral blood lymphocytes); format: functional, cell-based; settings: Homo sapiens; in short: as §3
[12] = Antiviral activity against subtype isolate C strain in PBLs (peripheral blood lymphocytes); format: functional, cell-based; settings: Homo sapiens; in short: as §3
[13] = tested on: CCRF-CEM; assay: Antiviral activity against site directed resistant isolate HIV-1 V179D in CEM cells; format: functional, cell-based, Homo sapiens; in short: as §1
[14] = Antiviral activity against multi drug resistant MDR 769 strain in PBLs (peripheral blood lymphocytes); format: functional, cell-based; settings: Homo sapiens
In short: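 PBMC from hepatitis- and HIV-seronegative donors isolated by Ficoll-Hypaque gradient and stimulated 3 days with phytohemagglutinin/IL-2 before infection. Medium RPMI 1640 with 10% FBS, 2 mM glutamine, penicillin/streptomycin. Replication read as supernatant reverse transcriptase activity. […] Run in triplicate, SD within triplicate under 10%; AZT positive control.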

[15] = Antiviral activity against subtype isolate G strain in PBLs (peripheral blood lymphocytes); format: functional, cell-based; settings: Homo sapiens; in short: as §3
[16] = tested on: CCRF-CEM; assay: Antiviral activity against site directed 4X AZT resistant isolate HIV-1 in CEM cells; format: functional, cell-based, Homo sapiens; settings: Homo sapiens, CCRF-CEM
[17] = tested on: CCRF-CEM; assay: Antiviral activity against site directed 4X AZT resistant isolate HIV-1 L100I in CEM cells; format: functional, cell-based, Homo sapiens
In short: (§4)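 CEM-SS cells infected with low-cytopathicity site-directed RT-mutant NL4-3 clones (A98G, L74V, 4XAZT = D67N/K70R/T215Y/K219Q, 4XAZT/L100I). Replication was quantified by p24 ELISA rather than cytoprotection. […] Triplicate, variation of mean about 10%.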

[18] = Ratio of CC50/EC50 was determined; settings: read-out: TI
In short: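 HIV-1 RF–infected CEM-SS cells (RPMI 1640, 10% heat-inactivated FBS, 2 mM glutamine, penicillin/streptomycin), plus mock-infected CEM-SS in parallel. Cell killing and viability were read by MTS/phenazine ethosulfate reduction at 490 nm 6 days after infection. […] Index = CC50 ÷ EC50. Triplicate tests.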

[19] = Antiviral activity against subtype isolate A strain in PBLs (peripheral blood lymphocytes); format: functional, cell-based; settings: Homo sapiens; in short: as §3
[20] = Antiviral activity against subtype isolate F strain in PBLs (peripheral blood lymphocytes); format: functional, cell-based, Homo sapiens; settings: Homo sapiens; in short: as §3
[21] = tested on: CCRF-CEM; assay: Antiviral activity against site directed resistant isolate HIV-1 Y188C in CEM cells; format: functional, cell-based, Homo sapiens; in short: as §1
[22] = tested on: CCRF-CEM; assay: Antiviral activity against site directed resistant isolates in HIV-1 A98G CEM cells; format: functional, cell-based, Homo sapiens; in short: as §4
[23] = Antiviral activity against SLKA virus strain in PBLs (peripheral blood lymphocytes); format: functional, cell-based; settings: Homo sapiens; in short: as §3
[24] = tested on: CCRF-CEM; assay: Antiviral activity against site directed resistant isolate HIV-1 L74V in CEM cells; format: functional, cell-based, Homo sapiens; in short: as §4
[25] = tested on: CCRF-CEM; assay: Antiviral activity against site directed resistant isolate HIV-1 K103N in CEM cells; format: functional, cell-based, Homo sapiens; in short: as §1
[26] = tested on: Human immunodeficiency virus type 1 (RF/HAT ISOLATE); assay: Inhibitory concentration for cytopathicity of HIV-1RF in CEM-SS cells; format: functional, organism-based; settings: Human immunodeficiency virus 1, RF
In short: (§5)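 CEM-SS cells kept in RPMI 1640 with 10% heat-inactivated FBS, 2 mM glutamine, penicillin/streptomycin. Microtiter assay with cytopathic HIV-1 RF, or mock infection for toxicity. Viability read by MTS/phenazine ethosulfate reduction (absorbance 490 nm) 6 days after infection. […] Triplicate.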

[27] = Antiviral activity against subtype isolate E strain in PBLs (peripheral blood lymphocytes); format: functional, cell-based; settings: Homo sapiens
[28] = Antiviral activity against subtype isolate O strain in PBLs (peripheral blood lymphocytes); format: functional, cell-based, Homo sapiens; settings: Homo sapiens; in short: as §3
[29] = tested on: CEM-SS; assay: Concentration required for cytotoxicity against mock infected CEM-SS cells; format: functional; settings: Homo sapiens; in short: as §5
[30] = tested on: PBL; assay: as §2; format: functional, cell-based; settings: Homo sapiens; in short: as §3
[31] = Antiviral activity against WEJO virus strain in PBLs (peripheral blood lymphocytes); format: functional, cell-based; settings: Homo sapiens; in short: as §3

| Structure (SMILES) | IC50 [1] [nM] | IC50 [2] [nM] | IC50 [3] [nM] | IC50 [4] [nM] | IC50 [6] [nM] | IC50 [7] [nM] | IC50 [8] [nM] | IC50 [9] [nM] | IC50 [10] [nM] | IC50 [11] [nM] | IC50 [12] [nM] | IC50 [13] [nM] | IC50 [14] [nM] | IC50 [15] [nM] | IC50 [16] [nM] | IC50 [17] [nM] | selectivity ratio [18] | IC50 [19] [nM] | IC50 [20] [nM] | IC50 [21] [nM] | other results |
| --- | --- | --- | --- | --- | --- | --- | --- | --- | --- | --- | --- | --- | --- | --- | --- | --- | --- | --- | --- | --- | --- |
| CCOC(=O)CCCC=C(c1cc(Br)c(OC)c(C(=O)OC)c1)c1cc(Br)c(OC)c(C(=O)OC)c1 | 4400 | 359 | 957 | 7020 | 4400 | 4900 | 440 | 15 | 1000 | 30 | 150 | 2500 | 6300 | 400 | 70 | 370 | 2360 | 200 | 760 | 1800 | IC50 [5]: 200 nM; IC50 [22]: 15 nM; IC50 [23]: 1100 nM; IC50 [24]: 352 nM; IC50 [25]: 460 nM; EC50 [26]: 7 nM; IC50 [27]: 100 nM; IC50 [28]: 21000 nM; CC50 [29]: 16500 nM |
| CCOC(=O)CCCC=C(c1cc(Cl)c(OC)c(C(=O)OC)c1)c1cc(Cl)c(OC)c(C(=O)OC)c1 | 8900 | 233 | 164 | 10300 | 19100 | 12500 | 580 | 80 | 1000 | 150 | 820 | 2300 | 45200 | 800 | 76 | 370 | 1600 | 200 | 300 | 4100 | IC50 [30]: 390 nM; IC50 [31]: 700 nM; IC50 [22]: 13 nM; IC50 [23]: 900 nM; IC50 [24]: 885 nM; IC50 [25]: 270 nM; EC50 [26]: 10 nM; IC50 [27]: 200 nM; IC50 [28]: 30000 nM; CC50 [29]: 16000 nM |
